Experimental data gathered from unrelated publications.
Each line is one published result; the experiments were not run side by side.
Target: Dual specificity protein kinase TTK (TTK, Homo sapiens, UniProt P33981)
Sequence (P33981 1-857, as in one of the studies): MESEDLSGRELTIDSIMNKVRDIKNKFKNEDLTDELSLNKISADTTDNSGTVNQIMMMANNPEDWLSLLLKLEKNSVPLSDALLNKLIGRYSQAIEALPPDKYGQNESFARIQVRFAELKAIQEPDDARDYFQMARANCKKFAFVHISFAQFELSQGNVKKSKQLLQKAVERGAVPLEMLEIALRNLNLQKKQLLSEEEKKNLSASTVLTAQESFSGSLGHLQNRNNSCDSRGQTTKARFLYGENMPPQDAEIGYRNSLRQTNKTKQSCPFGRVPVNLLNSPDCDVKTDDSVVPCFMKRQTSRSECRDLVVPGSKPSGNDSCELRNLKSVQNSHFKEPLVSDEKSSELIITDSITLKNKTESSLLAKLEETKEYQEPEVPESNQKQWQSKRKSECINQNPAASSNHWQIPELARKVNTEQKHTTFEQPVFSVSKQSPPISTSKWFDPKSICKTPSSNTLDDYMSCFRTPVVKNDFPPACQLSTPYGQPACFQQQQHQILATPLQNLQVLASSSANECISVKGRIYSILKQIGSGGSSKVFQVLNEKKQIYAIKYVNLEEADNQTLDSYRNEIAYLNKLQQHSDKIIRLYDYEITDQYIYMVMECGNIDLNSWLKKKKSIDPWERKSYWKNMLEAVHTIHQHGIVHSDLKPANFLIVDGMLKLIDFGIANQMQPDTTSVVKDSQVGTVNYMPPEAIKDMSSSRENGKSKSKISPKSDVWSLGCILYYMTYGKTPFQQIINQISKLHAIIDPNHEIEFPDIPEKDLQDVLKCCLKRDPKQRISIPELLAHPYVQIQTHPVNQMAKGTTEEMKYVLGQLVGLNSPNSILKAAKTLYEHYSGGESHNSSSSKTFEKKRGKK

FC(F)(F)Oc1cccc(-c2cnc3ccc(-c4ccncc4)nn23)c1 — remaining binding (binding, competition with immobilised ligand; 5 µM): 53%
CN(C)c1ncc(F)c(-c2cnn3ncccc23)n1 — remaining binding (binding; 1 µM): 66%
COc1cnc(Nc2cccc(S(N)(=O)=O)c2)nc1N1CCN(c2ccccc2)CC1 — remaining binding (binding, competition with immobilised ligand; 1 µM): 83%
C=CC(=O)N1CCC(C(=O)NCC(=O)N2CCN(c3nc(-c4cnc(N)nc4C(F)F)nc(N4CCOCC4)n3)CC2)CC1 — remaining binding (binding, competition with immobilised ligand; 1 µM): 92%
CNC(=O)Nc1ccc2c(c1)CC[C@@]21OC(=O)N(CC(=O)N(Cc2ccc(F)cc2)[C@@H](C)C(F)(F)F)C1=O — remaining binding (cell-free assay, competition with immobilised ligand; 1 µM): 100%
O=C(Nc1c[nH]nc1C(=O)NC1CCNCC1)c1cc(F)cc(F)c1 — remaining binding (binding, competition with immobilised ligand; 1 µM): 100%
O=C(c1ccc(Nc2ncc(Cl)c(-c3ccc(Cl)s3)n2)cc1)N1CCC(N2CCCC2)CC1 — remaining binding (binding, competition with immobilised ligand; 1 µM): 26%
CC1=C(C#N)C(c2ccc3c(c2)c(NC(=O)c2ccccc2C)nn3C)C(C#N)=C(C)N1 — remaining binding (cell-free assay, competition with immobilised ligand; 1 µM): 82%
O=C(NCCCN1CCOCC1)c1ccc(Nc2ncc(Cl)c(-c3ccc(Cl)s3)n2)cc1 — remaining binding (binding, competition with immobilised ligand; 1 µM): 58%
c1cncc(-c2cccc(Nc3nccc(NC4CCCCC4)n3)c2)c1 — remaining binding (binding, competition with immobilised ligand; 10 µM): 30%
Cc1cnn2ncc(-c3ccnc(N(C)C)n3)c2c1 — remaining binding (binding; 1 µM): 100%
CCN1CCN(Cc2ccc(C(=O)Nc3ccc(C)c(Oc4ccc5c(c4)CC(=O)N5)c3)cc2C(F)(F)F)CC1 — remaining binding (binding, competition with immobilised ligand; 1 µM): 100%
CN(C)c1nccc(-c2cnn3ncccc23)n1 — remaining binding (binding; 1 µM): 100%
CCC(=O)N[C@H]1CC[C@@H](C(=O)N(C)c2ccc(-c3nc4ccccc4o3)cc2)C1 — remaining binding (cell-free assay, competition with immobilised ligand; 1 µM): 100%
C[C@H]1CCN(c2nccc(-c3cnn4ncccc34)n2)C1 — remaining binding (binding; 1 µM): 34%
CCOC(=O)c1cc2cc(-c3cc(C(=O)NCc4ccc(C(=O)O)cc4)nn3C)ccc2[nH]1 — remaining binding (cell-free assay, competition with immobilised ligand; 0.1 µM): 93%
O=C(NCCCN1CCOCC1)c1ccc(Nc2nccc(-c3cc4ccccc4s3)n2)cc1 — remaining binding (binding, competition with immobilised ligand; 1 µM): 72%
N[C@H]1CCN(c2nccc(-c3cnn4ncccc34)n2)C1 — remaining binding (binding; 1 µM): 93%
CO[C@@H](C)c1c(Nc2ccc([C@@H](N(C)C(=O)C3CCS(=O)(=O)CC3)C(F)(F)F)cc2)cnc2cc(Cl)nn12 — remaining binding (cell-free assay, competition with immobilised ligand; 1 µM): 100%
CN(C)c1nccc(-c2cnc3ncccn23)n1 — remaining binding (binding; 1 µM): 74%
NS(=O)(=O)c1cc(NC(=O)Cc2ccccc2)ccc1Oc1cccc(Cl)c1 — remaining binding (cell-free assay, competition with immobilised ligand; 1 µM): 91%
